Laboratory results published in publication PMC11892073 (Journal of Enzyme Inhibition and Medicinal Chemistry, 2025).

System: DU-145 prostate cancer cells
Assay: In vitro antiproliferation assay
Type: cell-based
Settings: Homo sapiens, DU-145, 72 h, read-out: DU-145 (IC50, nM)
Procedure, shortened: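 DU-145 cells (ATCC) grown in medium with 10% (v/v) FBS, 50 units/ml penicillin and 50 µg/ml streptomycin at 37 °C, 5% CO2. Seeded at 5 × 10^4 cells/well, left overnight, then exposed to varying test compound concentrations for 72 h at 37 °C. A 5 mg/mL MTT solution was added for 4 h. Supernatant was removed by centrifugation and crystals dissolved in DMSO. A570 was read. IC50 came from nonlinear regression; mean ± SD, n = 3.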

IC50: 4.03 ± 0.15 nM
Structure (SMILES): CC[C@@H]1C(=O)N(C)c2cnc(Nc3ccc(C(=O)N[C@H]4CC[C@H](N5CCN(CC6CC6)CC5)CC4)cc3OC)nc2N1C(C)C [BI-6727, volasertib]
